Measurements: BindingDB's records for doi:10.1016/j.bmcl.2005.10.065 (Cytrx Laboratories, 2005)

Target: T1, NADP-dependent malic enzyme (Homo sapiens, UniProt P48163)
T1 sequence (P48163 whole entry): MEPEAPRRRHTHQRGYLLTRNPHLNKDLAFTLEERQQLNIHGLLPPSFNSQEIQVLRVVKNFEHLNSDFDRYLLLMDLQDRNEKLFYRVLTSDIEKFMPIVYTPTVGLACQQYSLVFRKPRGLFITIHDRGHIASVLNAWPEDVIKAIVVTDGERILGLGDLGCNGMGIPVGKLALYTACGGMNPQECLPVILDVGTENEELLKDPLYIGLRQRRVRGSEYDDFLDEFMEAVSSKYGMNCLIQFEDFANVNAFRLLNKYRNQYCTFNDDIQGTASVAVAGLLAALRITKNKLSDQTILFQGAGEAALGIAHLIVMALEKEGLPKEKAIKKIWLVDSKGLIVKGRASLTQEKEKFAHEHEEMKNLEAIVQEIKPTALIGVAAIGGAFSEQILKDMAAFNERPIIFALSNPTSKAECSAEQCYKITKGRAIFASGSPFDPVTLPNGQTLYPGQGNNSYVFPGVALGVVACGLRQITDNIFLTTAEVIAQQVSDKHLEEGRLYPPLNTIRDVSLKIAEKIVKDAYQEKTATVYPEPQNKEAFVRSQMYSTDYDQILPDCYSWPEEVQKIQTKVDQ
Test: Inhibitory activity against cytosolic malic enzyme
Summary of the method: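 Coupled endpoint assay. Enzyme pre-incubated with compound 45 min at room temperature in 85 mM Tris pH 7.5 containing 2 mM malic acid and 5 mM MnCl2. Reaction started with 124 µM NADP, run 30 min at room temperature, stopped with 0.5 M EDTA. NADPH formed read via MTS/PMS reduction to formazan, absorbance at 492 nm.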

Question: With COc1ccc(N2CCN(c3cc(O)n(-c4cccc(Cl)c4Cl)c3O)CC2)cc1 [1-(2,3-dichlorophenyl)-3-(4-(4-methoxyphenyl)piperazin-1-yl)pyrrolidine-2,5-dione] as the compound, how does the IC50 read?
Answer: > 20 µM

Question: For COc1ccc(N2CCN(c3cc(O)n(-c4ccccc4)c3O)CC2)cc1 [3-(4-(4-methoxyphenyl)piperazin-1-yl)-1-phenylpyrrolidine-2,5-dione], which IC50 is on record?
Answer: > 20 µM
